Data published in ChEMBL document CHEMBL1955807, “Enaminones 12. An explanation of anticonvulsant activity and toxicity per Linus Pauling's clathrate hypothesis” (Eur J Med Chem, 2012).
Active and inactive are the calls of the source. The rule behind the calls is not given here.

How the values were obtained:
Rattus norvegicus [1] = species on record: Rattus norvegicus; assay: Anticonvulsant activity in rat assessed as protection against maximal electroshock-induced seizure; assay type: functional
Procedure, shortened: (§1)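 Phase VIB in male Sprague-Dawley rats dosed ip. The median effective dose (MES ED50) and median neurotoxic dose (TD50) were determined with confidence limits. Protective index was calculated as TD50/ED50.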

[2] = Neurotoxicity in rat; assay type: toxicity, organism-based; details: in vivo; procedure, shortened: as §1
Rattus norvegicus [3] = species on record: Rattus norvegicus; assay: Protective index, ratio of TD50 for rat to ED50 for rat; procedure, shortened: as §1
Mus musculus [4] = assay: Anticonvulsant activity in CF1 mouse assessed as protection against maximal electroshock-induced seizure up to 300 mg/kg, ip after 30 mins to 4 hrs; assay type: functional, organism-based; design: dose 300 mg/kg
Procedure, shortened: (§2)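 Phase I screen in mice: compounds suspended in 30% poly(ethylene glycol) 400 and given ip at three dose levels (30, 100 and 300 mg/kg). Anticonvulsant protection (MES, scPTZ) and neurologic toxicity by rotorod (inability to grasp) recorded 30 min and 4 h after dosing. Results were reported as animals affected over animals tested. Class 1 means activity at ≤100 mg/kg; class 3 means no activity at 300 mg/kg.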

Mus musculus [5] = assay: Anticonvulsant activity in CF1 mouse assessed as protection against subcutaneous pentylenetetrazole-induced seizure at 300 mg/kg, ip after 30 mins; assay type: functional, organism-based; design: dose 300 mg/kg; procedure, shortened: as §2
Mus musculus [6] = assay: Neurotoxicity in CF1 mouse up to 300 mg/kg, ip after 30 mins to 4 hrs by rotarod test; assay type: toxicity, organism-based; design: dose 300 mg/kg, route intraperitoneal; details: in vivo; procedure, shortened: as §2
Rattus norvegicus [7] = assay: Anticonvulsant activity in Sprague-Dawley rat assessed as protection against subcutaneous pentylenetetrazole-induced seizure at 30 mg/kg, ip after 4 hrs; assay type: functional, organism-based; design: dose 30 mg/kg
Rattus norvegicus [8] = assay: Anticonvulsant activity in Sprague-Dawley rat assessed as protection against maximal electroshock-induced seizure at 30 mg/kg, ip after 1 hr
Mus musculus [9] = assay: Neurotoxicity in CF1 mouse at 300 mg/kg, ip after 30 mins by rotarod test; assay type: toxicity, organism-based; design: dose 300 mg/kg, route intraperitoneal; details: in vivo, 0.5 h; procedure, shortened: as §2
Mus musculus [10] = assay: Neurotoxicity in CF1 mouse at 300 mg/kg, ip after 4 hrs by rotarod test; assay type: toxicity, organism-based; design: dose 300 mg/kg, route intraperitoneal; details: in vivo; procedure, shortened: as §2
Mus musculus [11] = assay: Toxicity in CF1 mouse assessed as mortality at 30 mg/kg, ip after 4 hrs; assay type: organism-based; design: dose 30 mg/kg, route intraperitoneal; details: in vivo
Mus musculus [12] = assay: Toxicity in CF1 mouse assessed as mortality at 30 mg/kg, ip after 30 mins; assay type: organism-based; design: dose 30 mg/kg, route intraperitoneal; details: in vivo, 0.5 h
Mus musculus [13] = assay: Neurotoxicity in CF1 mouse assessed as myoclonic jerks at 100 mg/kg, ip after 4 hrs by rotarod test; assay type: toxicity, organism-based; design: dose 100 mg/kg, route intraperitoneal; details: in vivo; procedure, shortened: as §2
Mus musculus [14] = assay: Neurotoxicity in CF1 mouse assessed as muscle spasms at 100 to 300 mg/kg, ip after 30 mins by rotarod test; assay type: toxicity, organism-based, Muscle tissue; design: dose 100-300 mg/kg, route intraperitoneal; details: in vivo, 0.5 h; procedure, shortened: as §2
Mus musculus [15] = assay: Neurotoxicity in CF1 mouse assessed as muscle spasms at 100 mg/kg, ip by rotarod test; assay type: toxicity, organism-based, Muscle tissue; design: dose 100 mg/kg, route intraperitoneal; details: in vivo; procedure, shortened: as §2
Mus musculus [16] = assay: Neurotoxicity in CF1 mouse assessed as muscle spasms at 300 mg/kg, ip by rotarod test; assay type: toxicity, organism-based, Muscle tissue; design: dose 300 mg/kg, route intraperitoneal; details: in vivo; procedure, shortened: as §2
Mus musculus [17] = assay: Anticonvulsant activity in CF1 mouse assessed as protection against maximal electroshock-induced seizure at 100 mg/kg, ip after 15 mins; assay type: functional, organism-based; design: dose 100 mg/kg
Mus musculus [18] = assay: Neurotoxicity in CF1 mouse at 100 mg/kg, ip after 30 mins by rotarod test; assay type: toxicity, organism-based; design: dose 100 mg/kg, route intraperitoneal; details: in vivo, 0.5 h; procedure, shortened: as §2
Rattus norvegicus [19] = assay: Anticonvulsant activity in ip dosed Sprague-Dawley rat assessed as protection against maximal electroshock-induced seizure; assay type: functional; procedure, shortened: as §1
[20] = Neurotoxicity in ip dosed Sprague-Dawley rat by rotarod test; assay type: toxicity, organism-based; details: in vivo; procedure, shortened: as §1
Rattus norvegicus [21] = species on record: Rattus norvegicus; assay: Protective index, ratio of TD50 for Sprague-Dawley rat by rotarod test to ED50 for Sprague-Dawley rat by MES test
Mus musculus [22] = assay: Neurotoxicity in CF1 mouse at 300 mg/kg, ip after 30 mins to 4 hrs by rotarod test; assay type: toxicity, organism-based; design: dose 300 mg/kg, route intraperitoneal; details: in vivo; procedure, shortened: as §2
Mus musculus [23] = assay: Anticonvulsant activity in CF1 mouse assessed as protection against maximal electroshock-induced seizure at 100 mg/kg, ip after 30 mins; assay type: functional, organism-based; design: dose 100 mg/kg; procedure, shortened: as §2
Mus musculus [24] = assay: Anticonvulsant activity in CF1 mouse assessed as protection against maximal electroshock-induced seizure at 300 mg/kg, ip after 30 mins to 4 hrs; assay type: functional, organism-based; design: dose 300 mg/kg; procedure, shortened: as §2
Mus musculus [25] = assay: Neurotoxicity in CF1 mouse at 100 mg/kg, ip by rotarod test; assay type: toxicity, organism-based; design: dose 100 mg/kg, route intraperitoneal; details: in vivo; procedure, shortened: as §2

## Cc1cc(NC2=CC(=O)C(C(=O)OC(C)(C)C)C(C)C2)no1 (stereo unspecified)
Rattus norvegicus [1]
  ED50: 28.1 mg/kg
[2]
  TD50: > 500 mg/kg
Rattus norvegicus [3]
  PI: >17.8

## Cc1cc(NC2=CC(=O)CCC2)no1
Mus musculus [4]
  Activity: inactive
Mus musculus [5]
  Activity: Active
Mus musculus [6]
  Activity: Non-toxic
Rattus norvegicus [7]
  Activity: Active
Rattus norvegicus [8]
  Activity: Active

## Cc1cc(C(=O)NC2=CC(=O)CC(C)C2)no1 (stereo unspecified)
Mus musculus [9]
  Activity: Toxic
Mus musculus [10]
  Activity: Toxic
Mus musculus [4]
  Activity: inactive
Mus musculus [5]
  Activity: inactive

## Cc1cc(NC(=O)c2c(C)cccc2C)no1 [SORETOLIDE]
Rattus norvegicus [1]
  ED50: 9.2 mg/kg
[2]
  TD50: > 500 mg/kg
Rattus norvegicus [3]
  PI: >54.3

## Cc1oncc1CNC1=CC(=O)CC(C)C1 (stereo unspecified)
Mus musculus [4]
  Activity: inactive
Mus musculus [5]
  Activity: inactive

## CC1(C)CC(=O)C=C(N)C1
Mus musculus [11]
  Activity: Toxic
Mus musculus [12]
  Activity: Toxic
Mus musculus [13]
  Activity: Toxic
Mus musculus [14]
  Activity: Toxic
Mus musculus [4]
  Activity: inactive
Mus musculus [5]
  Activity: inactive

## CC1CC(=O)C=C(N)C1 (stereo unspecified)
Mus musculus [15]
  Activity: Toxic
Mus musculus [9]
  Activity: Toxic
Mus musculus [16]
  Activity: Toxic
Mus musculus [4]
  Activity: inactive
Mus musculus [5]
  Activity: inactive

## Cc1cc(NC2=CC(=O)C(C(=O)OC(C)(C)C)C(C(F)(F)F)C2)no1 (stereo unspecified)
Mus musculus [4]
  Activity: inactive
Mus musculus [5]
  Activity: inactive

## Cc1cccc(C)c1NC(=O)c1conc1C
Rattus norvegicus [1]
  ED50: 8.9 mg/kg
[2]
  TD50: > 500 mg/kg
Rattus norvegicus [3]
  PI: >56.2

## Cc1cc(NC2=CC(=O)CC(C)C2)no1 (stereo unspecified)
Mus musculus [5]
  Activity: Active
Mus musculus [17]
  Activity: Active
Mus musculus [18]
  Activity: Toxic
Rattus norvegicus [19]
  ED50: 66 mg/kg
[20]
  TD50: > 120 mg/kg
Rattus norvegicus [21]
  PI: 1.8

## Cc1cc(NC2=CC(=O)CC(C)(C)C2)no1
Mus musculus [22]
  Activity: Toxic
Mus musculus [5]
  Activity: inactive
Mus musculus [18]
  Activity: Toxic
Mus musculus [23]
  Activity: Active
Mus musculus [24]
  Activity: Active

## Cc1cc(C(=O)Nc2c(C)cccc2C)no1
Rattus norvegicus [1]
  ED50: 5.5 mg/kg
[2]
  TD50: > 500 mg/kg
Rattus norvegicus [3]
  PI: >90.9

## CCOC(=O)C1C(=O)C=C(Nc2cc(C)on2)CC1C (stereo unspecified)
Rattus norvegicus [1]
  ED50: 68.9 mg/kg
[2]
  TD50: > 500 mg/kg
Rattus norvegicus [3]
  PI: >7.3

## Cc1cc(C(=O)NC2=CC(=O)CCC2)no1
Mus musculus [4]
  Activity: inactive
Mus musculus [5]
  Activity: inactive

## NC1=CC(=O)CCC1
Mus musculus [15]
  Activity: Toxic
Mus musculus [25]
  Activity: Toxic
Mus musculus [9]
  Activity: Toxic
Mus musculus [4]
  Activity: inactive
Mus musculus [5]
  Activity: inactive

## Cc1cc(C(=O)NC2=CC(=O)CC(C)(C)C2)no1
Mus musculus [4]
  Activity: inactive
Mus musculus [5]
  Activity: inactive

## Cc1oncc1CNC1=CC(=O)CC(C)(C)C1
Mus musculus [4]
  Activity: inactive
Mus musculus [5]
  Activity: inactive
